Reference: ChEMBL document CHEMBL2417386, “Novel conjugated quinoline-indoles compromise Plasmodium falciparum mitochondrial function and show promising antimalarial activity” (J Med Chem, 2013)

Legend:
Plasmodium falciparum [1] = assay: Antimalarial activity against mid to late trophozoite stage of Plasmodium falciparum 3D7 infected in RBC assessed as nonviable parasite at 200 uM after 0.5 hrs by SYTO 61 staining-based flow cytometric analysis relative to untreated control; format: functional
Plasmodium falciparum [2] = assay: Antimalarial activity against mid to late trophozoite stage of Plasmodium falciparum 3D7 infected in RBC assessed as nonviable parasite at 1000 uM after 0.5 hrs by SYTO 61 staining-based flow cytometric analysis relative to untreated control; format: functional
Plasmodium falciparum [3] = assay: Antimalarial activity against mid to late trophozoite stage of Plasmodium falciparum 3D7 infected in RBC assessed as abnormal mitochondria at 200 uM after 0.5 hrs by MitoTracker Red CMXRos-based fluorescence microscopic analysis relative to untreated control; format: functional
Plasmodium falciparum [4] = assay: Gametocytocidal activity against synchronous stage 4 to 5 of transgenic Plasmodium falciparum NF54 gametocyte harboring pfs16 promoter assessed as inhibition of parasite viability at 60 uM after 72 hrs by MitoTracker Red CMXRos-based assay relative to control; format: functional; conditions: NF54, 72 h
Plasmodium falciparum [5] = assay: Antimalarial activity against mid to late trophozoite stage of Plasmodium falciparum 3D7 infected in RBC assessed as abnormal mitochondria at 1000 uM after 0.5 hrs by MitoTracker Red CMXRos-based fluorescence microscopic analysis relative to untreated control; format: functional
Plasmodium falciparum [6] = assay: Antimalarial activity against mid to late trophozoite stage of Plasmodium falciparum 3D7 infected in RBC assessed as abnormal mitochondria at 0.005 uM after 0.5 hrs by MitoTracker Red CMXRos-based fluorescence microscopic analysis relative to untreated control; format: functional
[7] = Inhibition of beta-hematin formation after 24 hrs by spectrophotometric analysis in presence of nonidet P40; format: functional
Plasmodium falciparum [8] = assay: Antimalarial activity against mid to late trophozoite stage of Plasmodium falciparum 3D7 infected in RBC assessed as abnormal mitochondria at 40 uM after 0.5 hrs by MitoTracker Red CMXRos-based fluorescence microscopic analysis relative to untreated control; format: functional
Plasmodium falciparum [9] = assay: Antimalarial activity against mid to late trophozoite stage of Plasmodium falciparum 3D7 infected in RBC assessed as nonviable parasite at 0.005 uM after 0.5 hrs by SYTO 61 staining-based flow cytometric analysis relative to untreated control; format: functional
Plasmodium falciparum [10] = assay: Antimalarial activity against mid to late trophozoite stage of Plasmodium falciparum 3D7 infected in RBC assessed as nonviable parasite at 40 uM after 0.5 hrs by SYTO 61 staining-based flow cytometric analysis relative to untreated control; format: functional
Plasmodium falciparum [11] = assay: Antimalarial activity against Plasmodium falciparum 3D7 infected in RBC assessed as growth inhibition after 48 hrs by SYBR Green-I fluorescence assay; format: functional, organism-based; conditions: 3D7, 48 h
Method in brief: (§1)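 Parasite-infected red cells exposed to compound for 48 h; growth read by SYBR Green-I fluorescence; IC50 derived. Where a ± is given, it is the standard deviation of three individual experiments.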

Plasmodium falciparum [12] = assay: Antimalarial activity against Plasmodium falciparum K1 infected in RBC assessed as growth inhibition after 48 hrs by SYBR Green-I fluorescence assay; format: functional, organism-based; conditions: K1, 48 h; method in brief: as §1
Plasmodium falciparum [13] = assay: Antimalarial activity against mid to late trophozoite stage of Plasmodium falciparum 3D7 infected in RBC assessed as abnormal mitochondria at 15 uM after 0.5 hrs by MitoTracker Red CMXRos-based fluorescence microscopic analysis relative to untreated control; format: functional
Plasmodium falciparum [14] = assay: Antimalarial activity against mid to late trophozoite stage of Plasmodium falciparum 3D7 infected in RBC assessed as abnormal mitochondria at 3 uM after 0.5 hrs by MitoTracker Red CMXRos-based fluorescence microscopic analysis relative to untreated control; format: functional
Plasmodium falciparum [15] = assay: Antimalarial activity against mid to late trophozoite stage of Plasmodium falciparum 3D7 infected in RBC assessed as nonviable parasite at 15 uM after 0.5 hrs by SYTO 61 staining-based flow cytometric analysis relative to untreated control; format: functional
Plasmodium falciparum [16] = assay: Antimalarial activity against mid to late trophozoite stage of Plasmodium falciparum 3D7 infected in RBC assessed as nonviable parasite at 0.6 uM after 0.5 hrs by SYTO 61 staining-based flow cytometric analysis relative to untreated control; format: functional
[17] = Selectivity index, ratio of IC50 for HEK293 cells to IC50 for Plasmodium falciparum 3D7 after 72 hrs; format: toxicity, cell-based; conditions: human, read-out: Ratio IC50
Method in brief: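 Parasite (3D7) viability assay and HEK293 viability assay, each with a 72 h exposure. Index taken as the ratio of the IC50 values, HEK293 over 3D7.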

Plasmodium falciparum [18] = assay: Antimalarial activity against mid to late trophozoite stage of Plasmodium falciparum 3D7 infected in RBC assessed as nonviable parasite at 3 uM after 0.5 hrs by SYTO 61 staining-based flow cytometric analysis relative to untreated control; format: functional
[19] = Dissociation constant, pKa of the compound at 50 uM by spectrophotometric analysis; format: physicochemical
Plasmodium falciparum [20] = assay: Antimalarial activity against mid to late trophozoite stage of Plasmodium falciparum 3D7 infected in RBC assessed as abnormal mitochondria at 0.6 uM after 0.5 hrs by MitoTracker Red CMXRos-based fluorescence microscopic analysis relative to untreated control; format: functional
Plasmodium falciparum [21] = assay: Gametocytocidal activity against synchronous stage 1 to 3 of transgenic Plasmodium falciparum NF54 gametocyte harboring pfs16 promoter assessed as parasite viability after 72 hrs by luciferase reporter gene assay; format: functional, organism-based; conditions: NF54, 72 h
Plasmodium falciparum [22] = assay: Gametocytocidal activity against synchronous stage 4 to 5 of transgenic Plasmodium falciparum NF54 gametocyte harboring pfs16 promoter assessed as parasite viability after 72 hrs by MitoTracker Red CMXRos-based assay; format: functional, organism-based; conditions: NF54, 72 h
Plasmodium falciparum [23] = assay: Antimalarial activity against mid to late trophozoite stage of Plasmodium falciparum 3D7 infected in RBC assessed as abnormal mitochondria at 0.56 uM after 0.5 hrs by MitoTracker Red CMXRos-based fluorescence microscopic analysis relative to untreated control; format: functional
Plasmodium falciparum [24] = assay: Ratio of IC50 for trophozoite stage of Plasmodium falciparum 3D7 infected in RBC after 5 hrs to IC50 for Plasmodium falciparum 3D7 infected in RBC after 48 hrs; format: functional
Plasmodium falciparum [25] = assay: Antimalarial activity against trophozoite stage of Plasmodium falciparum 3D7 infected in RBC assessed as growth inhibition after 5 hrs by SYBR Green-I fluorescence assay; format: functional, organism-based; conditions: 3D7, 5 h
Method in brief: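 Trophozoite-stage parasites pulsed with compound for 5 h. Drug then washed out and parasites cultured a further 43 h before survival was assessed.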

Plasmodium falciparum [26] = assay: Antimalarial activity against mid to late trophozoite stage of Plasmodium falciparum 3D7 infected in RBC assessed as nonviable parasite at 5 uM after 0.5 hrs by SYTO 61 staining-based flow cytometric analysis relative to untreated control; format: functional
Plasmodium falciparum [27] = assay: Resistant index, ratio of IC50 for Plasmodium falciparum K1 to IC50 for Plasmodium falciparum 3D7; format: functional
Method in brief: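 Ratio of K1 to 3D7 IC50 values. Each IC50 comes from a 48 h drug exposure of the P. falciparum strain, with growth read by SYBR Green-I fluorescence. Where spread is given, it is the standard deviation of three individual experiments.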

Plasmodium falciparum [28] = assay: Ratio of IC50 for trophozoite stage of Plasmodium falciparum 3D7 infected in RBC after 5 hrs in presence of 5 uM ALLN to IC50 for trophozoite stage of Plasmodium falciparum 3D7 infected in RBC after 5 hrs in absence of ALLN; format: functional
Method in brief: (§2)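 Trophozoite-stage parasites pulsed 5 h with compound, with or without ALLN (0.2 or 5 μM). Drug and ALLN then removed; culture continued a further 43 h before survival was assessed. Antagonism expressed as the ratio of IC50 with ALLN to IC50 without ALLN.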

Plasmodium falciparum [29] = assay: Antimalarial activity against mid to late trophozoite stage of Plasmodium falciparum 3D7 infected in RBC assessed as nonviable parasite at 0.56 uM after 0.5 hrs by SYTO 61 staining-based flow cytometric analysis relative to untreated control; format: functional
Plasmodium falciparum [30] = assay: Ratio of IC50 for trophozoite stage of Plasmodium falciparum 3D7 infected in RBC after 5 hrs in presence of 0.2 uM ALLN to IC50 for trophozoite stage of Plasmodium falciparum 3D7 infected in RBC after 5 hrs in absence of ALLN; format: functional; method in brief: as §2
Plasmodium falciparum [31] = assay: Antimalarial activity against mid to late trophozoite stage of Plasmodium falciparum 3D7 infected in RBC assessed as nonviable parasite at 1.7 uM after 0.5 hrs by SYTO 61 staining-based flow cytometric analysis relative to untreated control; format: functional
Plasmodium falciparum [32] = assay: Antimalarial activity against mid to late trophozoite stage of Plasmodium falciparum 3D7 infected in RBC assessed as abnormal mitochondria at 1.7 uM after 0.5 hrs by MitoTracker Red CMXRos-based fluorescence microscopic analysis relative to untreated control; format: functional
Plasmodium falciparum [33] = assay: Antimalarial activity against mid to late trophozoite stage of Plasmodium falciparum 3D7 infected in RBC assessed as abnormal mitochondria at 5 uM after 0.5 hrs by MitoTracker Red CMXRos-based fluorescence microscopic analysis relative to untreated control; format: functional

## CCN(CC)CCCC(C)Nc1ccnc2cc(Cl)ccc12 (configuration not stated) [CHLOROQUINE]
Plasmodium falciparum [1]
  Activity: 36%
Plasmodium falciparum [2]
  Activity: 85%
Plasmodium falciparum [3]
  Activity: 5%
Plasmodium falciparum [4]
  inhibition at 60 µM: 100%
Plasmodium falciparum [5]
  Activity: 8%
Plasmodium falciparum [6]
  Activity: 12%
[7]
  IC50: 30 µM
Plasmodium falciparum [8]
  Activity: 0%
Plasmodium falciparum [9]
  Activity: 84%
Plasmodium falciparum [10]
  Activity: 23%

## Nc1cc(/C=C/c2c[nH]c3ccccc23)nc2ccccc12
Plasmodium falciparum [11]
  IC50: 0.2 µM
Plasmodium falciparum [12]
  IC50: 0.39 µM
Plasmodium falciparum [13]
  Activity: 93%
Plasmodium falciparum [14]
  Activity: 66%
Plasmodium falciparum [15]
  Activity: 88%
[7]
  IC50: > 4000 µM
Plasmodium falciparum [16]
  Activity: 46%
[17]
  selectivity ratio at 72 h: 79
Plasmodium falciparum [18]
  Activity: 77%
[19]
  pKa at 50 µM: 9.5
Plasmodium falciparum [20]
  Activity: 27%
Plasmodium falciparum [21]
  IC50: 0.37 µM
Plasmodium falciparum [22]
  IC50: 1.4 µM

## Cc1[nH]c2ccccc2c1/C=C/c1cc(N)c2ccccc2[n+]1C.[I-]
Plasmodium falciparum [23]
  Activity: 43%
Plasmodium falciparum [11]
  IC50: 0.17 µM
Plasmodium falciparum [12]
  IC50: 0.23 µM
Plasmodium falciparum [13]
  Activity: 99%
Plasmodium falciparum [24]
  Ratio IC50: 4.3
Plasmodium falciparum [25]
  IC50: 0.73 µM
Plasmodium falciparum [26]
  Activity: 66%
Plasmodium falciparum [27]
  Ratio IC50: 1.3
Plasmodium falciparum [28]
  Ratio IC50: 1.7
Plasmodium falciparum [15]
  Activity: 86%
[7]
  IC50: 220 µM
Plasmodium falciparum [29]
  Activity: 18%
Plasmodium falciparum [30]
  Ratio IC50: 1
[17]
  selectivity ratio at 72 h: 18
Plasmodium falciparum [31]
  Activity: 42%
Plasmodium falciparum [32]
  Activity: 86%
Plasmodium falciparum [21]
  IC50: 0.35 µM
Plasmodium falciparum [22]
  IC50: 1.9 µM
Plasmodium falciparum [33]
  Activity: 97%
